Measurements published in ChEMBL document CHEMBL1134294, “A prodrug form of a Plasmodium falciparum glutathione reductase inhibitor conjugated with a 4-anilinoquinoline” (J Med Chem, 2001).

How the values were obtained:
[1] = target: Glutathione reductase (Plasmodium falciparum 3D7) (UniProt O15770); assay: Competitive inhibition of Plasmodium falciparum Glutathione Reductase; settings: Plasmodium falciparum FcB1
Glutathione reductase = Glutathione reductase (Plasmodium falciparum 3D7, UniProt O15770); assay: In vitro inhibition of Plasmodium falciparum Glutathione Reductase; set-up: species or system FcB1
Glutathione reductase, sequence (O15770 whole entry): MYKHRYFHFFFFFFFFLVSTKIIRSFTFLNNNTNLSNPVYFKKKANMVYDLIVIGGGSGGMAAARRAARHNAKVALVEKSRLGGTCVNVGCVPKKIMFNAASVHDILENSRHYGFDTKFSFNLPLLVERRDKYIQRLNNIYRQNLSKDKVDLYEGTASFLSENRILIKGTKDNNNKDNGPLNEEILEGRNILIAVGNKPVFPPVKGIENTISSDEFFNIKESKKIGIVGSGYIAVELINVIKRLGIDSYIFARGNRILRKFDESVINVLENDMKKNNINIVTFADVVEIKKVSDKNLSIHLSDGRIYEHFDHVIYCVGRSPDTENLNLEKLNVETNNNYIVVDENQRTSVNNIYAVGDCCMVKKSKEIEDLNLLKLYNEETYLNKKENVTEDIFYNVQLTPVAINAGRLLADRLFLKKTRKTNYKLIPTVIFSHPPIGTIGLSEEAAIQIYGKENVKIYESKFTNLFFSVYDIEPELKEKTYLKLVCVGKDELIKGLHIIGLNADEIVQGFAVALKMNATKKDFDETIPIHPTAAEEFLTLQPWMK
Summary of the method: (§1)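 Recombinant purified GR (about 5 mU/ml) with 100 μM NADPH in 47 mM potassium phosphate, 200 mM KCl, 1 mM EDTA, pH 6.9, at 25 °C. Enzyme, NADPH and inhibitor are premixed and the reaction is started with 100 μM GSSG. NADPH loss is read at 340 nm. IC50 is taken from increasing inhibitor concentrations in 1% final DMSO, run in duplicate.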

[2] = target: T1, Glutathione reductase, mitochondrial (Homo sapiens, UniProt P00390); assay: In vitro inhibition of human Glutathione Reductase; summary of the method: as §1
T1 sequence (P00390 whole entry): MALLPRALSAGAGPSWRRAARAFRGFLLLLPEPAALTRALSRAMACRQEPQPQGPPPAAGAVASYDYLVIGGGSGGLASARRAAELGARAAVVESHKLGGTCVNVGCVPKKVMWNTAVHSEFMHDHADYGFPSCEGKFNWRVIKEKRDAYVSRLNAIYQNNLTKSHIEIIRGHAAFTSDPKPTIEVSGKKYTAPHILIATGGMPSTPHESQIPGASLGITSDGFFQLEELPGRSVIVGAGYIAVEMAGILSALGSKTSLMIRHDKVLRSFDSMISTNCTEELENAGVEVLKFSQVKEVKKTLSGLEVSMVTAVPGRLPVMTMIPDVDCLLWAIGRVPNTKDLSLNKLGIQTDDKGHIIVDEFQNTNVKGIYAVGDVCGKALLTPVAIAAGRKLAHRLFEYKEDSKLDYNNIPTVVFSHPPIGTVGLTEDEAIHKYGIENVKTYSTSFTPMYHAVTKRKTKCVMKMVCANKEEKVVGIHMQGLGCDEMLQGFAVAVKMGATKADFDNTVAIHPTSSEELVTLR

Plasmodium falciparum = assay: Effective dose against chloroquine-resistant Plasmodium falciparum FcB1R; format: functional; settings: read-out: ED50 (the source's name)
Summary of the method: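 Asynchronous cultures in human erythrocytes (0.5% parasitemia, 1% hematocrit) received serially diluted drug, DMSO ≤0.1%. After 24 h at 37 °C, 0.5 μCi [3H]hypoxanthine was added and incubation continued another 24 h. Growth inhibition was taken versus drug-free control, ED50 read from the concentration–response curve, and reported as mean of ≥3 independent experiments.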

[3] = target: T2, Glutathione reductase, mitochondrial (Homo sapiens) (UniProt P00390); assay: Competitive inhibition of human Glutathione Reductase
T2 sequence (whole entry): T1 sequence (P00390 whole entry)

Glutathione reductase (Plasmodium falciparum 3D7), sequence (O15770 whole entry): as the sequence (O15770 whole entry) above

Compound	Ki.c [1]	IC50 (Glutathione reductase)	IC50 [2]	EC50 (Plasmodium falciparum)	Ki.c [3]
CC1=C(CCCCCC(=O)O)C(=O)c2c(O)cccc2C1=O	2300 nM	1300 nM	750 nM	8200 nM	750 nM
CC1=C(CCC(=O)OCc2cc(NC(=O)CN3CCCCC3)cc(Nc3ccnc4cc(Cl)ccc34)c2)C(=O)c2ccccc2C1=O				144000 nM	
CC1=C(CCCCCC(=O)O)C(=O)c2ccccc2C1=O	500 nM	500 nM	2600 nM	3500 nM	1900 nM
CC1=C(CCCCC(=O)O)C(=O)c2ccccc2C1=O	3100 nM	4000 nM	2700 nM	2800 nM	1.8
